Rows were chosen to be rich in hits. Some 1.9% of all compounds tested hit in one or more screens of this group.
PP1 inh: counter-screen for PP5 inhibitors: inhibitors of human PP1-alpha. purified PP1alpha, OMFP fluorescence. inhibition, % at 6.7 µM. P62136. hit rate 0.9% among 320,000;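 active means inhibition above the mean inhibition of all tested compounds plus 3 SD, computed separately for each screening campaign, cut at about 15% in these data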
Target sequence (P62136 whole entry, looked up): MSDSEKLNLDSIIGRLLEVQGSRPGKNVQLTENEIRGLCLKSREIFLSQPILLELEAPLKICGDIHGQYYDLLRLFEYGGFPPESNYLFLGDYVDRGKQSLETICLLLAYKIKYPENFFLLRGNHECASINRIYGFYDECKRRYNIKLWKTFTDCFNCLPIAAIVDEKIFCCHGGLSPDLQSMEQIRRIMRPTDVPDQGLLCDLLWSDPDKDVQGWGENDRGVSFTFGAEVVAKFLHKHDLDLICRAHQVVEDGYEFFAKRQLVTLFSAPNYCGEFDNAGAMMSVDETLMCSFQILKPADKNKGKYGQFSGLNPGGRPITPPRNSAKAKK
HCV core dimer: blocks dimerization of HCV core protein | TR-FRET GST/Flag-core106 dimerization, 1536-well | inhibition, % at 5 µM | hit rate 0.33% among 300,000;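 active means inhibition above the mean of all tested compounds plus 3 SD, set per screening campaign, cut at about 45% in these data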
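Material: Tagged HCV core106 pair (GST and Flag) | Amount: GST-core106 13.5 nM, Flag-core106 17 nM | Medium: KF-containing HEPES buffer, pH 7.45, DTT, CHAPS, BSA | Reagent: Eu donor and XL665 acceptor anti-tag antibodies | Schedule: 4 h at 22.5 °C | Technique: Time-resolved FRET, ex 340 nm, em 617 and 671 nm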
ZTA counter: ZTA (EBV) inhibition in EBNA-1 counter-screen; hit rate 0.15% among 320,000; AID 2234; inhibition, % at 11 µM; ZTA-DNA binding, fluorescence polarization; in the data active means inhibition above about 33%
Target sequence (P03206 whole entry, looked up): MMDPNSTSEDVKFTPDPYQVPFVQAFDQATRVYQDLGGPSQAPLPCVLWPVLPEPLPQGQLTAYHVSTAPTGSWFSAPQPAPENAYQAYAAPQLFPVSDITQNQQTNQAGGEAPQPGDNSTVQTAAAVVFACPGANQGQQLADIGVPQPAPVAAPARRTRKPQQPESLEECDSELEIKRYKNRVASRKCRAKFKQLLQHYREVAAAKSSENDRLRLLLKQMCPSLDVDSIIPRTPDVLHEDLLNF
NS3 helicase inh: HCV NS3 helicase inhibition; NS3 helicase DNA unwinding, Cy5 molecular beacon fluorescence; inhibition, % at 10.9 µM; hit rate 0.56% among 290,000;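 active means inhibition above the mean of all tested compounds plus 3 SD, set per campaign, cut at about 35% in these data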;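 further: 0% = DMSO wells and 100% = thioflavine S control wells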
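System: HCV NS3 helicase fragment; control set: DMSO and thioflavine S; technique: Cy5 fluorescence at 0 and 60 min, beacon hairpin quenching; reagent: beacon DNA duplex substrate plus ATP; replicates: singlicate; schedule: 1 h reaction at 25 °C, ATP-initiated; medium: MOPS buffer pH 6.5 with MgCl2, DTT, Tween20, BSA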
EBNA-1 inh: blocks EBNA-1 binding to DNA; EBNA-1 DNA binding, fluorescence polarization; inhibition, % at 14.8 µM; hit rate 0.34% among 300,000; in the data active means inhibition above about 28%
NS3 helicase cf: HCV NS3 helicase inhibition, confirmation assay | shares compounds with NS3 helicase inh | AID 1943 | hit rate 31% among 1,600 | NS3 helicase DNA unwinding, Cy5 molecular beacon fluorescence | inhibition, % at 10.9 µM;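 active means inhibition above the mean of all tested compounds plus 3 SD, cutoff set per campaign, cut at about 36% in these data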
FID counter trip: displaces DNA intercalator in HCV helicase counter-screen | inhibition, % at 7.9 µM | shares compounds with NS3 helicase inh | AID 1945 | hit rate 4% among 1,600 | DNA fluorescent intercalator displacement, fluorescence; in the data active means inhibition above about 37%;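 further: 0% = vehicle and 100% = reference compound; higher means more displacement of ethidium bromide from the DNA hairpin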
FID counter DR: displaces fluorescent intercalator from DNA, HCV helicase counter-screen; 120 tested, under 10 active; shares compounds with NS3 helicase inh; IC50, µM; AID 2172; fluorescent intercalator displacement from DNA, fluorescence; call rule not given here
An asterisk follows results filed as active; . = no result given; + = active, no number.

SMILES | PP1 inh | HCV core dimer | ZTA counter | NS3 helicase inh | EBNA-1 inh | NS3 helicase cf | FID counter trip | others
CC[C@@H](C)[C@H](NC(=O)Cc1c(C)c2c(cc(C)c3c(C)c(C)oc32)oc1=O)C(=O)O | . | . | . | 36.7* | . | 10.3 | -23.8
O=C1NC(c2ccccc2)=C(c2nc3ccccc3s2)C(c2ccccc2)N1 (stereo not given) | 6.5 | 8.0 | -5.1 | 38.7* | 1.4 | -4.8 | -13.3
Cc1ccc(/C=C/C(=O)c2ccccc(=O)c2O)c(C)c1 | 11.4 | 23.6 | 3.7 | 37.5* | 7.2 | 77.1* | 16.6 | FID counter DR=>79.4
Cc1cccc(-n2cc(CNCCc3nc(C)cc(C)n3)c(-c3cccc(F)c3)n2)c1 | 2.3 | -4.2 | 10.4 | -63.1 | -6.0 | . | .
Cc1ccc2nc(SCC(=O)N3CCN(c4ccccc4)CC3)[nH]c2c1 | -5.2 | 2.5 | 3.8 | 0.6 | 5.7 | . | .
Cc1ccc(-n2cccc2/C=C2\C(=N)N3N=C(c4ccco4)SC3=NC2=O)cc1 | 8.8 | 20.6 | -2.9 | 42.5* | 11.2 | 85.0* | -23.4 | FID counter DR=>79.4
CCCCN(C(C)=O)C1CC(=O)N(c2ccc(OCCC)cc2)C1=O (stereo not given) | 1.0 | -6.4 | -14.4 | -9.9 | 1.7 | . | .
COc1cc(/C=C/C(O)=C/C(=O)/C=C/c2ccc(O)cc2)ccc1O | -3.0 | . | 19.5 | . | . | . | .
C(=C\c1ccco1)/C1=NN(c2ccccc2)C(c2ccco2)C1 (stereo not given) | 2.2 | 37.2 | 6.9 | 46.4* | 1.8 | 58.1* | 8.1
Oc1c(Cl)cc(Cl)cc1/C=N/NC(=S)NC1CC2C=CC1C2 (stereo not given) | 8.9 | 10.8 | 21.8 | 47.9* | -4.5 | 52.1* | 8.5 | FID counter DR=>79.4
CCc1cc2c(cc3c(=O)n(CC(=O)NCCCN4CCCCCC4)nc(CC)n32)s1 | 2.8 | -1.6 | 2.3 | -25.0 | 0.6 | . | .
COc1ccc(NC(=O)CNC(=O)c2nn(-c3ccc(OC)cc3OC)c(=O)c3ccccc23)c(OC)c1 | -0.1 | 5.7 | 7.0 | -12.3 | 4.4 | . | .
Cc1cc2occ(CC(=O)N(C)CC(=O)Nc3cccc(F)c3)c2cc1C | -2.3 | 0.1 | -10.0 | -15.7 | -12.7 | . | .
CC(C)c1nc2sc3c(NCc4ccco4)ncnc3c2c2c1COC(C)(C)C2 | 0.7 | 14.7 | -5.2 | 6.1 | 1.7 | . | .
COCCn1c(=S)[nH]c2cc(C(=O)N3CCCC(C)C3)ccc2c1=O (stereo not given) | -1.1 | -1.4 | -9.9 | 3.9 | -1.9 | . | .
COc1ccc(OCC(O)CNC(=O)c2sccc2Cl)cc1 (stereo not given) | 1.0 | -2.8 | -7.2 | 44.5* | 5.8 | -8.1 | -0.1
Cc1cc2ccccn2c1C(=O)c1cc([N+](=O)[O-])cc([N+](=O)[O-])c1 | 1.2 | 7.9 | -1.7 | 8.2 | 6.3 | . | .
COc1ccc(C(CNC(=O)CCNC(=O)c2ccccc2OC)N2CCCC2)cc1 (stereo not given) | -0.2 | -1.3 | 20.2 | . | 4.1 | . | .
COc1ccc(C2CC(=O)Oc3cc(O)cc(O)c32)cc1 (stereo not given) | -3.0 | -10.5 | 3.6 | . | -12.3 | . | .
CN(C)c1ccc(NC(=O)Oc2ccccc2)cc1 | 4.8 | -10.8 | + | 43.5* | 52.3* | -5.4 | 0.5
O=C1/C(=C\c2ccco2)SC(=S)N1C1CCS(=O)(=O)C1 (stereo not given) | -4.7 | 1.7 | -16.7 | 38.2* | -2.3 | -9.6 | -1.9
O=C(NCc1ccco1)C(=O)NCC1OCCN1S(=O)(=O)c1cc(F)ccc1F (stereo not given) | 1.1 | 1.8 | -1.8 | 48.8* | 4.7 | -7.4 | 11.1
Cc1ccc(-c2nn(-c3ccccc3)cc2/C=C2\SC(=S)N(CC(=O)O)C2=O)cc1 | -5.8 | 20.6 | 19.0 | 47.0* | -8.3 | 60.8* | 45.9*
Cc1csc(Nc2nc(N)c(C(=O)Nc3ccccc3)o2)n1 | -2.8 | -15.2 | 6.9 | 7.7 | -3.1 | . | .
O=C(Nc1ccc(OC(F)F)c(Cl)c1)Nc1ccc2c(c1)OCO2 | 3.6 | -2.4 | 9.6 | -17.3 | 8.3 | . | .
SMILES | PP1 inh | HCV core dimer | ZTA counter | NS3 helicase inh | EBNA-1 inh | NS3 helicase cf | FID counter trip | others
O=C(C[n+]1ccccc1)c1ccc(-c2ccccc2)cc1 | 2.5 | -3.8 | -5.0 | -3.3 | 4.6 | . | .
COC(=O)c1ccc2c(c1)NC(=O)C1CCCN21 (stereo not given) | 1.3 | 31.3 | 9.5 | . | -5.7 | . | .
Cc1cc(C)c(NC(=O)c2ccc(CNS(=O)(=O)c3cc(C(F)(F)F)ccc3Cl)cc2)c(C)c1 | 4.9 | 15.3 | -1.1 | 36.3* | -2.7 | -4.4 | -13.6
NS(=O)(=O)c1ccc(N=Nc2ccc(=O)[nH]c2O)cc1 | 8.7 | -16.3 | 21.6 | 31.6 | -20.7 | -17.3 | 13.1
O=C(CCN1C(=O)/C(=C/c2ccco2)SC1=S)Nc1ccc(O)cc1C(=O)O | . | . | . | 41.7* | . | 65.7* | 13.1
Oc1ccc(/C=N/N=C(c2ccccc2)c2ccccc2)c(O)c1O | 3.0 | 2.5 | 2.1 | 52.0* | -12.4 | -21.5 | 21.2
NC(=S)N/N=C/c1ccc(C23CC4CC(CC(C4)C2)C3)cc1 | 6.3 | 15.2 | 3.3 | 55.5* | -6.8 | 36.8* | -6.0 | FID counter DR=>79.4
COc1ccc(CC(=O)OCC(=O)NCc2ccco2)cc1OC | -0.3 | 0.9 | 22.1 | . | -0.9 | . | .
Cc1ccc(NC(=O)C(=O)NCCN2CCN(C(=S)Nc3ccccc3)CC2)cc1 | -4.0 | -0.6 | -0.8 | -2.5 | 4.0 | . | .
CCC(Cc1ccccc1)NC(=O)C1CC1 (stereo not given) | . | . | . | 40.5* | . | 0.3 | 8.9
COc1cc(OC)c2c(O)c3c(c(-c4c5c(c(O)c6c(OC)cc(OC)cc46)CO[C@@H](C)[C@H]5O)c2c1)[C@H](O)[C@H](C)OC3 | 9.8 | 53.6* | -2.2 | 36.4* | 17.7 | 69.3* | -20.0
Nc1nnnn1/N=C/c1ccc(Br)cc1 | . | . | . | 9.6 | . | . | .
CCCCCOc1ccc(N2C(=O)CC(N(O)c3ccccc3)C2=O)cc1 (stereo not given) | 9.0 | 18.4 | -22.4 | 45.2* | 4.0 | 7.4 | 4.5
O=C(O)Cn1c2c(c3ccccc31)CSc1ccc(Cl)cc1-2 | 11.7 | 10.1 | 13.6 | 36.5* | -2.3 | 83.5* | -10.5
Cc1ccc(Oc2nc(CN3CCOCC3)nc3sc4c(c23)CCC(C)C4)cc1 (stereo not given) | -5.1 | -8.1 | -21.9 | -6.5 | 3.1 | . | .
Cc1ccc(N2CC(C(=O)N3CCC(C(=O)NC(C)(C)C)CC3)CC2=O)cc1 (stereo not given) | -2.8 | -6.8 | 12.6 | 1.7 | -10.1 | . | .
CN(Cc1ccccc1)S(=O)(=O)c1ccc(NC(=O)c2ccccc2C(=O)O)cc1 | -2.9 | 4.5 | 3.8 | . | -8.1 | . | .
O=C(NCC1CCCN1S(=O)(=O)c1ccccc1)C(=O)NC1CC1 (stereo not given) | 0.9 | -0.7 | 5.6 | . | 8.7 | . | .
CCOC(=O)c1cnc2c(ccc3ccccc32)c1NCCN(C)C | 2.5 | 3.1 | 4.5 | 36.0* | -1.2 | 7.3 | 75.2*
CC(CCc1ccccc1)NC(=O)C1CC1 (stereo not given) | -1.6 | 0.9 | 2.8 | . | -3.2 | . | .

High-throughput results from PubChem.
